Screens: PubChem BioAssay, Broad Institute
A selection: hits, their analogues and other compounds. The true share with any hit is near 2.5%.
E-sel inducer – E-selectin induction on HUVECs | 260,000 compounds, 0.37% hits | P16581 | activation, % at 7.58 µM | HUVEC E-selectin immunofluorescence imaging; normalized: neutral wells 0, TNF-alpha wells 100;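 active = mean E-selectin-positive cell signal at least 10% of the positive control, reached in at least 60% of replicates, without over 20% cell loss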
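System: HUVEC / Compound: single concentration / Signal: immunofluorescence imaging / Read-out: percent E-selectin-positive cells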
miR122 inh – miR-122 inhibition in Huh7 cells. Huh7 miR-122 Renilla luciferase sensor, 48 h; neutral wells = 0, positive control = 100. activation (reporter increase), % at 12.5 µM. 340,000 compounds, 0.3% hits. AID 602342;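 active = mean replicate activation score at least 90 and every replicate individually at or above 90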;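 also: higher luciferase means less miR-122 activity so hits act as miR-122 inhibitors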
FGF22 binding – shifts melting point of recombinant human FGF22; Q9HCT0; recombinant FGF22 thermal shift, SYPRO orange fluorescence; percent of sucrose octasulfate shift, DMSO zero; activity (Tm shift, normalised), % at 9.99 µM; 340,000 compounds, 1.5% hits; AID 651658;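 active = mean Tm shift, scaled 0 neutral to 100 positive control, at about 1.3% or above, every replicate too, limit read from the data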
Target sequence (Q9HCT0 whole entry, looked up): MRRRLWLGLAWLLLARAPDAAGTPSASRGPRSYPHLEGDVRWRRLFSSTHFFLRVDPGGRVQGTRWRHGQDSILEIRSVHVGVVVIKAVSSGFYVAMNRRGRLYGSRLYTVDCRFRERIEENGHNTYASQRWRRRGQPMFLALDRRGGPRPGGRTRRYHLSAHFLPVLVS
S100A4 MyoIIA – inhibitors of human S100A4 binding to myosin IIA peptide; AID 652163; 360,000 compounds, 0.14% hits; inhibition, % at 10.7 µM; S100A4/TAMRA-MyoIIA peptide fluorescence polarization; P26447;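 active = mean inhibition of at least 70% across replicates, with every replicate also reaching that level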
Target sequence (P26447 whole entry, looked up): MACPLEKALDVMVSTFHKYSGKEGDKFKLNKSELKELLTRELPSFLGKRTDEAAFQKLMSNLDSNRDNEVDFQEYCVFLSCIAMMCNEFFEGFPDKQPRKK
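Material: S100A4 monomer protein | Medium: HEPES pH 7.2 with CaCl2, KCl, NaCl, DTT, Triton | Reagent: Labelled myosin peptide probe, 5 nM | Doses: One dose per compound | Times: 5 min incubation before reading | Benchmarks: Neutral control DMSO, positive control TFP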
SIRT5 inh – inhibitors of human sirtuin-5 desuccinylase. Q9NXA8. Purified SirT5, succinyl-peptide AMC, trypsin-coupled fluorescence. 330,000 compounds, 1.1% hits. AID 652115. inhibition, % at 15 µM; in the data active = inhibition above about 15%
Target sequence (Q9NXA8 whole entry, looked up): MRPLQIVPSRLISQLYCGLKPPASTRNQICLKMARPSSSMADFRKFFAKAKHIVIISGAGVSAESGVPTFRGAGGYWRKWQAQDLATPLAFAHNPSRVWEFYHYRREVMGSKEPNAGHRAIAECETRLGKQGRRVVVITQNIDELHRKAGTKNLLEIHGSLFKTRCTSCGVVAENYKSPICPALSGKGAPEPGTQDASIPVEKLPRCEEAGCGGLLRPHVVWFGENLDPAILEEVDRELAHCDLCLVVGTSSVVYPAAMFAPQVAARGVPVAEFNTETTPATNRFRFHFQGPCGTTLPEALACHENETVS
The depositor's hits bear a star; . = no result shown; ! = not active in a repeat; [ ] = another dose, or the depositor's remark.

SMILES	E-sel inducer	miR122 inh	FGF22 binding	S100A4 MyoIIA	SIRT5 inh
O=C(Nc1nc(-c2ccc3c(c2)OCO3)cs1)C1COc2ccccc2O1 (stereo not given)	.	-2.8	0.0	2.4	15.8*
Cc1cc(C)nc(NS(=O)(=O)c2ccc(NC(=O)c3ccc(S(=O)(=O)N(C)C)cc3)cc2)n1	.	-4.3	0.0	-8.8	3.6
Cc1c(C(=O)Nc2ccccn2)oc2ccccc12	.	94.9*	0.0	2.5	-7.5
CC1(C)CC2CC(C)(CN2C(=O)c2ccc([N+](=O)[O-])cc2)C1 (stereo not given)	0.1	.	0.2	-0.9	21.2*
Cc1[nH]c2ccccc2c1C(=O)CCl	-0.1	.	0.0	-3.8	-2.3
COc1ccc(CNC(=O)C(c2ccco2)N(C(=O)Cc2cccs2)c2cccnc2)cc1 (stereo not given)	.	.	0.2	-4.8	34.7*
Cc1ccc(NS(=O)(=O)c2cc(C(=O)Nc3cccc([N+](=O)[O-])c3)ccc2C)cc1	.	131.4*	0.8	-1.1	3.3
Cc1noc(C)c1NC(=O)Nc1cccc2c1O[C@H](CN(C)Cc1ccc(Oc3ccccc3)cc1)[C@@H](C)CN([C@H](C)CO)C2=O	0.1	1.7[16.7 µM]	0.1	15.3	-4.3
C[C@H](CO)N1C[C@H](C)[C@@H](CN(C)C(=O)Nc2cccc(F)c2)Oc2cc(/C=C/c3ccccc3)ccc2S1(=O)=O	0.4	41.8[16.7 µM]	0.2	-7.2	-3.3
C[C@@H](NC(=O)[C@H]1[C@H](CO)[C@H]2Cn3c(ccc(C4=CCCC4)c3=O)[C@@H]1N2C(=O)C1CC1)c1ccccc1	0.0	.	0.0	-57.0	-5.4
COc1ccc(S(=O)(=O)N2CCCCCC2)cc1C(=O)N(C)CC(=O)Nc1ccc(F)cc1	1.6	5.3	-0.4	-0.2	20.5*
COc1ccc(NC(=O)Nc2ccc3c(c2)C(=O)N([C@H](C)CO)C[C@H](C)[C@H](CN(C)C(=O)Nc2ccc(C(F)(F)F)cc2)OCCCC[C@H](C)O3)cc1	0.1	10.6[16.7 µM]	0.7	4.1	3.4
C[C@@H]1CN([C@@H](C)CO)C(=O)c2cccc(NC(=O)c3ccncc3)c2O[C@@H]1CN(C)C(=O)Nc1ccc2c(c1)OCO2	-7.3	-3.3[16.7 µM]	0.0	2.6	-2.2
COc1ccc(CN(C(=O)c2snc(C(N)=O)c2N)C(C(=O)NC2CCCC2)c2ccc(OC)cc2)cc1 (stereo not given)	.	-1.9	-0.4	-2.4	-2.4
O=C(Nc1ccnn1C1CCN(Cc2ccc(OC(F)F)cc2)CC1)C1CCCC1	.	-10.9	0.4	2.4	19.2*
C[C@H]1CCCCO[C@@H](CN(C)C)[C@@H](C)CN([C@@H](C)CO)C(=O)c2cc(NC(=O)Nc3ccc4c(c3)OCO4)ccc2O1	-0.1	-6.7[16.7 µM]	.	.	.
COCC#Cc1ccc([C@@H]2[C@H]3CN(C(=O)Nc4cc(F)ccc4F)CCCCN3[C@H]2CO)cc1	0.5	0.9[16.7 µM]	-0.1	-33.0	-1.5
CO[C@H]1CN(C)C(=O)c2cc(NC(=O)CC(F)(F)F)ccc2OC[C@H](C)N(C(C)=O)C[C@H]1C	0.1	.	0.1	-7.7	2.2
C[C@H](CO)N1C[C@H](C)[C@H](CN(C)Cc2cccc(F)c2)Oc2ncc(C#C[C@@H](C)O)cc2C1=O	0.6	0.9[16.7 µM]	-0.2	-1.6	24.1*
O=C(NCCCn1ccnc1)c1ccc(Cl)cc1[N+](=O)[O-]	.	.	43.4*	-5.9	-1.4
O=C(NNC(=O)C1CC1)c1cc2cc3ccccc3nc2s1	-0.2	.	43.3*	-0.6	1.2
CCOC(=O)CNS(=O)(=O)c1cc(-c2nnc(Nc3ccc4c(c3)OCO4)c3ccccc23)ccc1C	.	106.4*	.	.	.
C[C@H]1CCCCO[C@H](CN(C)S(=O)(=O)c2ccc(Cl)cc2)[C@@H](C)CN([C@@H](C)CO)C(=O)c2cc(NS(=O)(=O)c3ccccc3)ccc2O1	-0.3	.	-0.7	-35.2	28.0*
COc1ccc(S(=O)(=O)N(C)C[C@H]2Oc3ccc(NC(=O)NC4CCCCC4)cc3C(=O)N([C@@H](C)CO)C[C@@H]2C)cc1	0.0	-1.0[16.7 µM]	0.1	-12.0	18.8*
C[C@@H]1CN([C@@H](C)CO)C(=O)c2cccc(NS(=O)(=O)c3ccc(F)cc3)c2O[C@H]1CN(C)Cc1ccc(C(=O)O)cc1	65.6*	-3.5[16.7 µM]	0.1	-0.4	2.4
SMILES	E-sel inducer	miR122 inh	FGF22 binding	S100A4 MyoIIA	SIRT5 inh
O=C(NCC1CC1)[C@@H]1N[C@@H]2c3ccc(-c4ccccc4F)c(=O)n3C[C@@H]2[C@H]1CO	-0.1	-3.3[16.7 µM]	0.1	-3.3	0.1
COc1ccc(S(=O)(=O)N(CCc2ccccc2)CC(=O)N2CCOCC2)cc1	.	125.2*	.	.	.
CO[C@H]1CC[C@@H]2CCN(C)C(=O)C[C@@H](c3ccccc3)CN(C)C(=O)c3cccc(C#N)c3OC[C@@H]1O2	0.0	.	0.1	-6.9	-1.1
OC[C@@H]1[C@@H](c2ccccc2)C2(CN(CC3CCOCC3)C2)N1Cc1nccs1	-0.1	.	-0.1	13.5	-0.1
C[C@@H]1CN([C@H](C)CO)C(=O)c2cccc(NS(=O)(=O)c3cccs3)c2O[C@@H]1CN(C)S(=O)(=O)c1ccc(Cl)cc1	0.0	6.9[16.7 µM]	-0.3	-29.1	0.3
CCOc1ncccc1C(=O)OCC(=O)NCc1cccs1	4.0	-6.5	0.1	0.7	-3.1
NNC(=O)C1CCCN1S(=O)(=O)c1ccc(Cl)cc1 (stereo not given)	0.0	.	43.1*	7.1	8.9
CCOCCCNC(C(=O)Nc1ccc(OC)c(Cl)c1)c1ccccc1 (stereo not given)	.	-2.6	43.1*	-0.3	-4.0
C[C@@H]1CN([C@H](C)CO)C(=O)c2cc(NC(=O)Cn3cnnn3)ccc2O[C@@H]1CN(C)Cc1ccc(Oc2ccccc2)cc1	88.5*	-2.2[16.7 µM]	-0.2	-63.5	-2.3
CC1Oc2ccccc2N(CC(=O)NCc2ccc3c(c2)OCO3)C1=O (stereo not given)	.	-13.5	43.2*	8.5	-6.5
Cc1ccc(-c2cc(C(=O)NCCCn3ccnc3)c3ccccc3n2)s1	.	123.3*	-0.2	-5.6	-16.1
O=C(c1ccc(S(=O)(=O)NCc2ccco2)cc1)N1CCN(Cc2ccccc2)CC1	-0.4	.	43.8*	-2.8	-5.3
COc1ccc(S(=O)(=O)N(C)C[C@H]2Oc3ccc(NC(=O)c4ccncc4)cc3C(=O)N([C@@H](C)CO)C[C@@H]2C)cc1	47.0*	-27.4[16.7 µM]	-0.1	8.3	4.1
COc1ccc(-c2ccc3c(c2)O[C@@H](CN(C)CC2CCOCC2)[C@H](C)CN([C@@H](C)CO)S3(=O)=O)cc1	-0.2	1.4[16.7 µM]	-0.4	4.2	13.8
CC1CC2(C)Oc3ccccc3C3OCC1(CO)C(C)C32 (stereo not given)	.	-1.0	.	-1.9	-1.5
CN1CCN(C(=O)/C(=C\c2cccs2)NC(=O)c2ccccc2)CC1	.	-3.8	27.2*	-3.0	-2.5
COCC#Cc1ccc2c(c1)O[C@@H](CN(C)S(=O)(=O)c1cccc(F)c1)[C@@H](C)CN([C@H](C)CO)S2(=O)=O	-0.5	0.6	0.1	7.5	18.6*!
CN(C)CCCN(Cc1cc2cc3c(cc2[nH]c1=O)OCO3)C(=S)Nc1ccccc1	-0.2	.	43.0*	-3.5	-3.5
COc1ccc(CN(C)C[C@H]2Oc3ccc(NC(=O)C4CC4)cc3CC(=O)N([C@H](C)CO)C[C@@H]2C)cc1	0.6	.	-0.1	9.0	2.2
N#Cc1c(SCC(=O)Nc2nccs2)sc2c(O)cc(=O)[nH]c12	0.2	-3.0	-0.1	-9.9	25.6*
Cc1ccc(SCC(=O)NC2CC2)cc1	0.0	.	-0.1	2.6	-1.9
O=C(C[C@@H]1C[C@H]2c3cc(NC(=O)c4ccc5c(c4)OCO5)ccc3O[C@H]2[C@H](CO)O1)NCC(F)(F)F	0.2	1.0[16.7 µM]	-0.2	4.8	-0.5
C[C@H](CO)N1C[C@H](C)[C@@H](CN(C)Cc2ccc(C(=O)Nc3ccccc3N)cc2)Oc2ccc(NC(=O)CCC(F)(F)F)cc2CC1=O	.	.	0.1	-10.3	1.0
CN1C(=O)c2cc(NC(=O)C3CC3)ccc2OC[C@@H]2O[C@H](CC(=O)NCCc3ccncc3)CC[C@@H]21	-0.1	7.3[16.7 µM]	-0.2	1.9	0.2
CCCc1c(C(=O)N/N=C(\C)c2ccc3c(c2)OCO3)nnn1-c1nonc1N	.	-1.6	0.0	1.3	-3.1
